Measurements taken from paper PMC4469080 (Bioorganic & medicinal chemistry letters, 2015).
Like-named read-outs stand apart in the source and are kept apart here.

Key:
mouse SR-BI [1] = target: T1, mouse SR-BI (Mus musculus, UniProt Q61009); assay: DiI-HDL uptake assay; type: cell-based; details: for activity in DiI uptake assay (in words): inhibition of SR-BI-mediated lipid uptake
T1 sequence (Q61009 1-509): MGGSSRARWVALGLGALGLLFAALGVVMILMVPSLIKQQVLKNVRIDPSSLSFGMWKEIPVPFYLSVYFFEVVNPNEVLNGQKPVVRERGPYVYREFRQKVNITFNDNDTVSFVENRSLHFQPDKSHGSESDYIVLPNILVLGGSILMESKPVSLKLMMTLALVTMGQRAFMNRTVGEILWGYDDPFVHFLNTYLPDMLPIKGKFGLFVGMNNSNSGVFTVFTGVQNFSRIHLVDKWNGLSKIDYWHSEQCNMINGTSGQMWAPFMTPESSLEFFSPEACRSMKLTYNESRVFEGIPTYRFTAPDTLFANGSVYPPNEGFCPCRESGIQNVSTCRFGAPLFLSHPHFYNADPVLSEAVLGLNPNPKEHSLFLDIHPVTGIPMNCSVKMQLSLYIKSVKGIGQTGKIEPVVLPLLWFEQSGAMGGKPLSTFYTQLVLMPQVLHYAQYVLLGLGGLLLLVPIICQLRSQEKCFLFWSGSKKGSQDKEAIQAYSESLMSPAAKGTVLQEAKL
Method in brief: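 CHO cells (ldlA line) overexpressing mouse SR-BI take up the fluorescent lipid DiI from DiI-labeled HDL particles. In the high-throughput screen, compounds were tested at 12.5 μM against 1 μM BLT-1 as the positive control. Plates with Z′ < 0.3 were excluded, and a counterscreen removed compounds that quenched DiI-HDL fluorescence in a dose-dependent manner. IC50 values came from retests of compounds as purified dry powders.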

Solubility in PBS = type: physicochemical; details: in PBS (with 1% DMSO)
mouse SR-BI [2] = target: T1, mouse SR-BI; details: read-out: IC50 in the primary assay; previous probes; cited from earlier work

Row | SMILES | activity in DiI uptake assay (in words) (mouse SR-BI [1]) | also measured
1 | C[C@@H]1CN([C@H](C)CO)C(=O)c2cc(NC(=O)Cc3cn(C)c4ccccc34)ccc2O[C@H]1CN(C)S(=O)(=O)c1ccc(Cl)cc1 [Compound 1a] |  | IC50 (mouse SR-BI [1]): 460 nM
2 | C[C@@H]1CN([C@H](C)CO)C(=O)c2cc(NC(=O)Cc3cn(C)c4ccccc34)ccc2O[C@H]1CN(C)S(C)(=O)=O [Compound 1g] | weak potency | solubility (Solubility in PBS): good solubility
3 | C[C@@H]1CN([C@H](C)CO)C(=O)c2cc(NC(=O)C3CCCCC3)ccc2O[C@H]1CN(C)C(=O)c1ccc(Cl)cc1 [Compound 5] | inactive | 
4 | C[C@@H]1CN([C@H](C)CO)C(=O)c2cc(NC(=O)C3CCCCC3)ccc2O[C@H]1CN(C)S(=O)(=O)c1cccc(Cl)c1 [Compound 6] |  | IC50 (mouse SR-BI [1]; DiI uptake assay, average of at least two measurements (Table 4, various analogs)): 800 nM
5 | C[C@@H]1CN([C@H](C)CN)C(=O)c2cc(NC(=O)Cc3cn(C)c4ccccc34)ccc2O[C@H]1CN(C)S(=O)(=O)c1ccc(Cl)cc1 [Compound 9] | inactive | 
6 | C[C@@H]1CN([C@H](C)CN(C)C)C(=O)c2cc(NC(=O)Cc3cn(C)c4ccccc34)ccc2O[C@H]1CN(C)S(=O)(=O)c1ccc(Cl)cc1 [Compound 10] | inactive | 
7 | COCC(=O)n1ccc2cc(-c3csc(NC(=O)c4cc(OC)cc(OC)c4)n3)ccc21 [ML278] |  | IC50 (mouse SR-BI [2]): 6 nM

Continued, in another order:

Row | activity in DiI uptake assay (in words) (mouse SR-BI [1]) | SMILES | also measured
8 | inactive | CC(C)NC(=O)Nc1cccc2c1O[C@@H](CN(C)S(=O)(=O)c1ccc(Cl)cc1)[C@H](C)CN([C@H](C)CO)C2=O [Compound 3] | 
9 | abrogated the activity | CC(C)NC(=O)Nc1ccc2c(c1)C(=O)N([C@H](C)CO)C[C@@H](C)[C@H](CN(C)S(=O)(=O)c1ccc(Cl)cc1)O2 [Compound 4] | 
10 | only weakly active | COC[C@@H](C)N1C[C@@H](C)[C@H](CN(C)S(=O)(=O)c2ccc(Cl)cc2)Oc2ccc(NC(=O)NC(C)C)cc2C1=O [Compound 11] | 
11 | weak activity | CC(C)NC(=O)Nc1ccc2c(c1)C(=O)N(C(C)C)C[C@@H](C)[C@H](CN(C)S(=O)(=O)c1ccc(Cl)cc1)O2 [Compound 12] | 
